{"source": "ChEMBL document CHEMBL4152262", "about": "“Design, synthesis and evaluation of novel multi-target-directed ligands for treatment of Alzheimer's disease based on coumarin and lipoic acid scaffolds” (Eur J Med Chem, 2018)", "key": {"PC-12 [1]": {"test_system": "PC-12", "experiment": "Neuroprotection against H2O2-induced cell death in rat PC12 cells assessed as cell viability at 1 uM preincubated for 3 hrs followed by H2O2 stimulation measured after 2 hrs by MTT assay (reference value: 25.2 to 41.8%)", "type": "functional", "details": "read-out: Activity"}, "PC-12 [2]": {"test_system": "PC-12", "experiment": "Neuroprotection against H2O2-induced cell death in rat PC12 cells assessed as cell viability at 5 uM preincubated for 3 hrs followed by H2O2 stimulation measured after 2 hrs by MTT assay (reference value: 25.2 to 41.8%)", "type": "functional", "details": "read-out: Activity"}, "PC-12 [3]": {"test_system": "PC-12", "experiment": "Neuroprotection against H2O2-induced cell death in rat PC12 cells assessed as cell viability at 10 uM preincubated for 3 hrs followed by H2O2 stimulation measured after 2 hrs by MTT assay (reference value: 25.2 to 41.8%)", "type": "functional", "details": "read-out: Activity"}, "PC-12 [4]": {"test_system": "PC-12", "experiment": "Neuroprotection against H2O2-induced cell death in rat PC12 cells assessed as increase in cell viability preincubated for 3 hrs followed by H2O2 stimulation measured after 2 hrs by MTT assay", "type": "functional, cell-based"}, "Acetylcholinesterase": {"molecular_target": "Acetylcholinesterase (Electrophorus electricus, UniProt O42275)", "sequence (O42275 whole entry)": "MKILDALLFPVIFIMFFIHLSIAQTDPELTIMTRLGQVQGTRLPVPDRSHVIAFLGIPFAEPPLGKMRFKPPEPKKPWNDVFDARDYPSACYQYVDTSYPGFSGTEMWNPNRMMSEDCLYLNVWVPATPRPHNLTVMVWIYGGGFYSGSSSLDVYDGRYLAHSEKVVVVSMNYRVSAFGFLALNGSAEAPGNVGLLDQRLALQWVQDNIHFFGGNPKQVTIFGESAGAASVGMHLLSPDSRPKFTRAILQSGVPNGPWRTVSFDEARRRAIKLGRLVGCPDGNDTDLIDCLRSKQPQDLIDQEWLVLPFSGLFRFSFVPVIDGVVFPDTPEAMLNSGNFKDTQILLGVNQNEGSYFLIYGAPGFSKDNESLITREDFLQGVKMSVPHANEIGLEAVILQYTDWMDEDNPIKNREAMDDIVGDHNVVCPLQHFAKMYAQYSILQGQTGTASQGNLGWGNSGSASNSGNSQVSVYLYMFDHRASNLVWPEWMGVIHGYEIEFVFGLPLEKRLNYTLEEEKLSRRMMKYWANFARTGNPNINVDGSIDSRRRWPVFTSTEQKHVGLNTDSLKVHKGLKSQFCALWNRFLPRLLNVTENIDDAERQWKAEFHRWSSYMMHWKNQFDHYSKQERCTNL", "experiment": "Inhibition of electric eel AChE using acetylthiocholine iodide as substrate pretreated for 5 mins followed by substrate addition by Ellman's method"}, "[5]": {"molecular_target": "Acetylcholinesterase (Homo sapiens) (UniProt P22303)", "sequence (P22303 whole entry)": "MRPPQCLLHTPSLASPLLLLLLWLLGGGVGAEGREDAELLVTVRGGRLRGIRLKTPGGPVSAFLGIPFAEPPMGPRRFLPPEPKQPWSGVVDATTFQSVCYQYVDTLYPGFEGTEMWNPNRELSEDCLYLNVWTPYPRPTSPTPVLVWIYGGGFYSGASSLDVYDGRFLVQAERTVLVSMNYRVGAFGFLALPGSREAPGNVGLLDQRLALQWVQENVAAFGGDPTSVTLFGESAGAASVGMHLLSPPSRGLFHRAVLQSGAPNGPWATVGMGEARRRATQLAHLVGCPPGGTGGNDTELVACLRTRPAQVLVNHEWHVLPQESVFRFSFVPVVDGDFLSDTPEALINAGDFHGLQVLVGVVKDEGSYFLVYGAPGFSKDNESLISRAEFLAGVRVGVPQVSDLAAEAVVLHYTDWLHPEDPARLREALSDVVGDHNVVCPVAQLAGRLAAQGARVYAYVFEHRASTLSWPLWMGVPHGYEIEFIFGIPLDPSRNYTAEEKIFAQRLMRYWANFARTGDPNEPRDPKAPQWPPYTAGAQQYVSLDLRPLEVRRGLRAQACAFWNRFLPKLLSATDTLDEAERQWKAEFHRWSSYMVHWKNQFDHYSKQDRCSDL", "experiment": "Potency index, ratio of compound effect to donepezil effect for inhibition of recombinant human AChE-induced amyloid beta (1 to 42) aggregation at 100 uM", "summary_of_the_method": "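Prefibrillated Aβ1-42 (prepared 72 h at 37 °C in PBS/1% ammonium hydroxide) was coincubated with human recombinant AChE (0.01 u/mL) in 0.05 M KP buffer pH 7.4, 37 °C, 48 h, with or without compound or donepezil at 100 µM. ThT added; fluorescence read at ex 448/em 490 nm. % inhibition from intensities with vs without inhibitor; three experiments.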"}, "SH-SY5Y": {"test_system": "SH-SY5Y", "experiment": "Inhibition of amyloid beta (1 to 42) (unknown origin)-induced cell death in human SH-SY5Y cells assessed as cell viability at 10 uM preincubated for 3 hrs followed by amyloid beta (1 to 42) addition measured after 24 hrs by MTT assay relative to control", "type": "functional", "details": "read-out: Activity", "summary_of_the_method": "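SH-SY5Y cells grown in DMEM with 10% FBS, 1% L-glutamine and antibiotics, seeded at 5×10^3/well. Pretreated 3 h with compound (10 or 50 µM), then Aβ1-42 10 µM added for 24 h. MTT, formazan dissolved in DMSO, A570. Viability as blank-corrected % of untreated control; three independent experiments, mean ± SEM.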"}, "[6]": {"experiment": "Metal chelating activity assessed as compound-Al3+ complex formation at 20 uM after 30 mins by UV-visible spectrophotometric analysis", "summary_of_the_method": "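Compound (final 20 µM in methanol) mixed with metal salt (CuCl2, FeSO4, ZnCl2, AlCl3, MgCl2 or CaCl2, final 20 µM in methanol). After 30 min at room temperature, UV spectra recorded from 200 to 500 nm in 1-cm quartz cells on a dual-beam spectrophotometer.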"}}, "note": "The source made the active and inactive calls. The rule behind the calls is not given here.", "data": [{"smiles": "COc1ccc(-c2cc3ccc(OCCCn4cc(CNC(=O)CCCCC5CCSS5)nn4)cc3oc2=O)cc1OC", "note": "(stereo not drawn)", "values": [{"measurement": "viability at 1 µM", "setting": "PC-12 [1]", "value": 39.3, "unit": "%"}, {"measurement": "viability at 5 µM", "setting": "PC-12 [2]", "value": 40.6, "unit": "%"}, {"measurement": "viability at 10 µM", "setting": "PC-12 [3]", "value": 43.5, "unit": "%"}, {"measurement": "Activity", "setting": "PC-12 [4]", "value": "Dose-dependent effect"}, {"measurement": "IC50", "setting": "Acetylcholinesterase", "value": 16.4, "unit": "µM"}, {"measurement": "Ratio", "setting": "[5]", "value": 2}, {"measurement": "viability at 10 µM", "setting": "SH-SY5Y", "value": 64.7, "unit": "%"}, {"measurement": "Activity", "setting": "[6]", "value": "inactive"}]}]}
